Measurements reported in ChEMBL document CHEMBL1137710, “Synthesis and in vitro antitumor activity of new quinoxaline derivatives” (2009).

How the values were obtained:
Format in all cases: functional
SK-MEL-2 = experiment: Growth inhibition of human SK-MEL-2 cells after 48 hrs by sulforhodamine B assay; details: SK-MEL-2, 48 h
Summary of the method: (§1)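 NCI 60-human-tumor-cell-line panel, with compounds tested over a 5-log dose range. Values are taken from dose-response curves as log10 molar concentrations: GI50 is 50% net growth inhibition, TGI is total growth inhibition, and LC50 is 50% net cell death.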

SK-OV-3 = experiment: Growth inhibition of human SKOV3 cells after 48 hrs by sulforhodamine B assay; details: SK-OV-3, 48 h; summary of the method: as §1
NCI-H322M = experiment: Growth inhibition of human NCI-H322M cells after 48 hrs by sulforhodamine B assay; summary of the method: as §1
UO-31 = experiment: Growth inhibition of human UO31 cells after 48 hrs by sulforhodamine B assay; details: UO-31, 48 h
Summary of the method: (§2)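 Run in the NCI 60-human-tumour-cell-line panel, tested over a 5-log dose range. Dose–response curves gave three values per cell line, each as a log10 molar concentration: GI50 (50% inhibition of net cell growth), TGI (total inhibition of net growth) and LC50 (50% net cell death). The mean graph midpoint is the arithmetic mean over all lines, with insensitive lines entered at the highest concentration tested.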

HCT-116 = experiment: Growth inhibition of human HCT116 cells after 48 hrs by sulforhodamine B assay; details: HCT-116, 48 h; summary of the method: as §1
NCI-H522 = experiment: Growth inhibition of human NCI-H522 cells after 48 hrs by sulforhodamine B assay; details: NCI-H522, 48 h; summary of the method: as §1
K562 = experiment: Growth inhibition of human K562 cells after 48 hrs by sulforhodamine B assay; details: K562, 48 h; summary of the method: as §1
SK-MEL-28 = experiment: Growth inhibition of human SK-MEL-28 cells after 48 hrs by sulforhodamine B assay; details: SK-MEL-28, 48 h; summary of the method: as §1
786-0 = experiment: Growth inhibition of human 786-0 cells after 48 hrs by sulforhodamine B assay; details: 786-0, 48 h; summary of the method: as §1
CAKI-1 = experiment: Growth inhibition of human Caki1 cells after 48 hrs by sulforhodamine B assay; details: CAKI-1, 48 h; summary of the method: as §1
SW-620 = experiment: Growth inhibition of human SW620 cells after 48 hrs by sulforhodamine B assay; details: SW-620, 48 h; summary of the method: as §2
[1] = Growth inhibition of human […] cells after 48 hrs by sulforhodamine B assay; summary of the method: as §1
IGROV-1 = experiment: Growth inhibition of human IGROV1 cells after 48 hrs by sulforhodamine B assay; details: IGROV-1, 48 h; summary of the method: as §1
M14 = experiment: Growth inhibition of human M14 cells after 48 hrs by sulforhodamine B assay; details: M14, 48 h; summary of the method: as §1
MDA-MB-435 = experiment: Growth inhibition of human MDA-MB-435 cells after 48 hrs by sulforhodamine B assay; details: MDA-MB-435, 48 h; summary of the method: as §1
SF-268 [2] = experiment: Growth inhibition of human SF268 cells after 48 hrs by sulforhodamine B assay; details: SF-268, 48 h; summary of the method: as §1
U-251 = experiment: Growth inhibition of human U251 cells after 48 hrs by sulforhodamine B assay; details: U-251, 48 h; summary of the method: as §2
SF-268 [3] = experiment: Anticancer activity against human SF268 cells assessed as cell growth at 100 uM after 48 hrs by sulforhodamine B assay; details: SF-268, 48 h, read-out: Activity
DU-145 = experiment: Growth inhibition of human DU145 cells after 48 hrs by sulforhodamine B assay; details: DU-145, 48 h; summary of the method: as §1
A549 = experiment: Growth inhibition of human A549 cells after 48 hrs by sulforhodamine B assay; details: A549, 48 h; summary of the method: as §1
UACC-62 = experiment: Growth inhibition of human UACC62 cells after 48 hrs by sulforhodamine B assay; details: UACC-62, 48 h; summary of the method: as §2
NCI-H460 = experiment: Anticancer activity against human NCI-H460 cells assessed as cell growth at 100 uM after 48 hrs by sulforhodamine B assay; details: NCI-H460, 48 h, read-out: Activity
SF-295 = experiment: Growth inhibition of human SF295 cells after 48 hrs by sulforhodamine B assay; details: SF-295, 48 h; summary of the method: as §1
MCF7 [4] = experiment: Growth inhibition of human MCF7 cells after 48 hrs by sulforhodamine B assay; details: MCF7, 48 h; summary of the method: as §1
LOX IMVI = experiment: Growth inhibition of human LOXIMVI cells after 48 hrs by sulforhodamine B assay; summary of the method: as §1
OVCAR-4 = experiment: Growth inhibition of human OVCAR4 cells after 48 hrs by sulforhodamine B assay; details: OVCAR-4, 48 h; summary of the method: as §1
NCI-H23 = experiment: Growth inhibition of human NCI-H23 cells after 48 hrs by sulforhodamine B assay; details: NCI-H23, 48 h; summary of the method: as §1
HOP-62 = experiment: Growth inhibition of human HOP62 cells after 48 hrs by sulforhodamine B assay; details: HOP-62, 48 h; summary of the method: as §1
MCF7 [5] = experiment: Anticancer activity against human MCF7 cells assessed as cell growth at 100 uM after 48 hrs by sulforhodamine B assay; details: MCF7, 48 h, read-out: Activity
SK-MEL-5 = experiment: Growth inhibition of human SK-MEL-5 cells after 48 hrs by sulforhodamine B assay; details: SK-MEL-5, 48 h; summary of the method: as §1
[6] = read-out: pLC50 (the source's name) (converted)

In the case of `Nc1cc(N)c2nc(-c3ccccc3)c(Sc3ccc(F)cc3)nc2c1`, the GI50 (SK-MEL-2) is reported as 38 µM, the CC50 (SK-MEL-2; [6]) is reported as > 100 µM and the TGI (SK-MEL-2; read-out: pTGI (converted)) is reported as > 100 µM. It also gave a GI50 (SK-OV-3) of 15.8 µM, a CC50 (SK-OV-3; [6]) of 63.1 µM and a TGI (SK-OV-3; read-out: pTGI (converted)) of 31.6 µM. The GI50 (NCI-H322M) was 20.4 µM, the LC50 (NCI-H322M) was 70.8 µM and the TGI (NCI-H322M; read-out: pTGI (converted)) was 38 µM. The GI50 (UO-31) was > 100 µM, the CC50 (UO-31; [6]) was > 100 µM and the TGI (UO-31; read-out: pTGI (converted)) was > 100 µM. It also gave a GI50 (HCT-116) of 14.8 µM, an LC50 (concentration causing 50% net cell death) (HCT-116) of 55 µM and a TGI (HCT-116; read-out: pTGI (converted)) of 28.2 µM. For the same molecule, the GI50 (NCI-H522) was > 100 µM, the LC50 (NCI-H522) was > 100 µM and the TGI (NCI-H522; read-out: pTGI (converted)) was > 100 µM. For the same molecule, the GI50 (K562) was 39.8 µM, the LC50 (K562) was > 100 µM and the TGI (K562; read-out: pTGI (converted)) was 38.9 µM. For the same molecule, the GI50 (SK-MEL-28) was 23.4 µM, the CC50 (SK-MEL-28; [6]) was > 100 µM and the TGI (SK-MEL-28; read-out: pTGI (converted)) was 53.7 µM. The GI50 (786-0) was > 100 µM, the CC50 (786-0; [6]) was > 100 µM and the TGI (786-0; read-out: pTGI (converted)) was > 100 µM. For the same molecule, the GI50 (CAKI-1) was > 100 µM, the CC50 (CAKI-1; [6]) was > 100 µM and the TGI (CAKI-1; read-out: pTGI (converted)) was > 100 µM. For the same molecule, the GI50 (SW-620) was 22.9 µM, the CC50 (SW-620; [6]) was > 100 µM and the TGI (SW-620; read-out: pTGI (converted)) was 50.1 µM. For the same molecule, the GI50 [1] was 28.2 µM, the LC50 [1] was > 100 µM and the TGI ([1]; read-out: pTGI (converted)) was 81.3 µM. The GI50 (IGROV-1) was 25.1 µM, the CC50 (IGROV-1; [6]) was > 100 µM and the TGI (IGROV-1; read-out: pTGI (converted)) was > 100 µM. The GI50 (M14) was 15.8 µM, the CC50 (M14; [6]) was 58.9 µM and the TGI (M14; read-out: pTGI (converted)) was 30.9 µM. The GI50 (MDA-MB-435) was 16.2 µM, the CC50 (MDA-MB-435; [6]) was 66.1 µM and the TGI (MDA-MB-435; read-out: pTGI (converted)) was 33.1 µM. It also gave a GI50 (SF-268 [2]) of 17.8 µM, an LC50 (SF-268 [2]) of 85.1 µM and a TGI (SF-268 [2]; read-out: pTGI (converted)) of 38.9 µM. The GI50 (U-251) was 16.2 µM, the LC50 (50% net cell kill) (U-251) was 61.7 µM and the TGI (U-251; read-out: pTGI (converted)) was 31.6 µM. The growth at 100 µM (SF-268 [3]) was 0%, the GI50 (DU-145) was > 100 µM and the CC50 (DU-145; [6]) was > 100 µM. The TGI (DU-145; read-out: pTGI (converted)) was > 100 µM, the GI50 (A549) was 13.5 µM and the LC50 (A549) was 70.8 µM. It also gave a TGI (A549; read-out: pTGI (converted)) of 30.9 µM, a GI50 (UACC-62) of 16.6 µM and a CC50 (UACC-62; [6]) of 60.3 µM. It also gave a TGI (UACC-62; read-out: pTGI (converted)) of 31.6 µM, a growth at 100 µM (NCI-H460) of 0% and a GI50 (SF-295) of 13.8 µM. The LC50 (50% net cell kill) (SF-295) was 64.6 µM, the TGI (SF-295; read-out: pTGI (converted)) was 30.2 µM and the GI50 (MCF7 [4]) was 20 µM. The CC50 (MCF7 [4]; [6]) was > 100 µM, the TGI (MCF7 [4]; read-out: pTGI (converted)) was 63.1 µM and the GI50 (LOX IMVI) was 22.9 µM. For the same molecule, the LC50 (LOX IMVI) was 74.1 µM, the TGI (LOX IMVI; read-out: pTGI (converted)) was 40.7 µM and the GI50 (OVCAR-4) was 22.9 µM. The CC50 (OVCAR-4; [6]) was > 100 µM, the TGI (OVCAR-4; read-out: pTGI (converted)) was 56.2 µM and the GI50 (NCI-H23) was 19.1 µM. It also gave an LC50 (50% net cell kill concentration) (NCI-H23) of 81.3 µM, a TGI (NCI-H23; read-out: pTGI (converted)) of 39.8 µM and a GI50 (HOP-62) of 16.6 µM. For the same molecule, the LC50 (HOP-62) was 70.8 µM, the TGI (HOP-62; read-out: pTGI (converted)) was 34.7 µM and the growth at 100 µM (MCF7 [5]) was 7%. The GI50 (SK-MEL-5) was 15.5 µM, the CC50 (SK-MEL-5; [6]) was 70.8 µM and the TGI (SK-MEL-5; read-out: pTGI (converted)) was 33.1 µM.
